In brackets after ≈: the same amount, converted by molar mass.
Assays:
NCI/ADR-RES = experiment: Cytotoxicity against MCF-7/Adr cells.; type: functional, cell-based, Homo sapiens
Summary of the method: (§1)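 MCF-7/Adr cells kept in RPMI with 10% heat-inactivated FCS and 1% pen/strep, plated at 15 000 cells/mL on poly(D-lysine)-coated plates, left overnight at 37 °C. Day 1: compound added in 95% ethanol (1% by volume). Incubated 6 more days, growth read by BCA protein assay (A570), normalized to vehicle wells, n = 4. IC50 from linear regression through three points spanning 50%; R value from that regression.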

[1] = Bullaticin index relates the IC50 values by normalizing to the value of bullatacin for easy comparison.; type: ADME
Summary of the method: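 Index is IC50 of each compound divided by bullatacin's IC50, from the same 6-day BCA protein growth assay in MCF-7/Adr cells, n = 4.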

[2] = Statistical significance of IC 50 values; Expressed as R value; type: ADME; summary of the method: as §1

| Compound | IC50 (NCI/ADR-RES) [µg/mL] | Bullatacin index [1] | Activity [2] |
| --- | --- | --- | --- |
| CCCCCCCCCCCC[C@@H](O)[C@H]1CC[C@H]([C@H]2CC[C@H]([C@H](O)CCCCCC[C@@H](O)CC3=C[C@H](C)OC3=O)O2)O1 | > 1 | – | – |
| CCCCCCCCCCCC[C@@H](O)[C@H]1CC[C@H]([C@H](O)CCCC[C@H](O)CCCCC[C@@H](O)CC2=C[C@H](C)OC2=O)O1 [ANNONACIN] | – | 4.19 | 0.99 |
| CCCCCCCCCCCC/C=C\CC[C@@H](O)[C@H](O)CC[C@H](O)[C@@H]1CC[C@@H](CCCCC[C@@H](O)CC2=C[C@H](C)OC2=O)O1 | – | 5.26 | 0.98 |
| CCCCCCCCCCCC[C@@H](O)[C@H](O)CC[C@H](O)[C@@H]1CC[C@@H](CCC[C@H](O)[C@@H](O)CC[C@@H](O)CC2=C[C@H](C)OC2=O)O1 | > 1 | – | – |
| CCCCC[C@H](O)CCCC[C@H](O)[C@H]1CC[C@H]([C@H]2CC[C@H]([C@H](O)CCCCCCCCCCCCC3=C[C@H](C)OC3=O)O2)O1 [MOTRILIN] | – | 1.23 | 0.99 |
| CCCCCCCCCC[C@H](O)[C@H]1CC[C@H]([C@H](O)CC[C@H](O)[C@@H]2CC[C@@H](CCCCCCC[C@@H](O)CC3=C[C@H](C)OC3=O)O2)O1 [BULLATALICIN] | – | 4.72 | 0.98 |
| CCCCCCCCCC[C@@H](O)[C@@H]1CC[C@H]([C@H](O)CC[C@H](O)[C@@H]2CC[C@@H](CCCCCCC[C@@H](O)CC3=C[C@H](C)OC3=O)O2)O1 [SYLVATICIN] | – | 2.76 | 0.94 |
| CCCCCCCCCCCCCC[C@@H](O)[C@H](O)CC[C@H](O)[C@@H]1CC[C@@H](CCCCC[C@@H](O)CC2=C[C@H](C)OC2=O)O1 [GIGANTETROCIN A] | – | 0.5 | 0.97 |
| CCCCCCCCCCCC[C@@H](O)[C@H]1CC[C@H]([C@H]2CC[C@H]([C@H](O)CC[C@H](O)CCCCCCCCC3=C[C@H](C)OC3=O)O2)O1 | 1.4 (≈ 2.2 µM) | 67.2 | 1 |
| CCCCCCCCCC[C@@H](O)[C@H]1CC[C@@H]([C@H]2CC[C@H]([C@H](O)CCCCCCCCCC[C@@H](O)CC3=C[C@H](C)OC3=O)O2)O1 [TRILOBACIN] | 59.9 (≈ 96.2 µM) | 2.89 | 0.98 |
| COc1cccc2c1C(=O)c1c(O)c3c(c(O)c1C2=O)C[C@@](O)(C(=O)CO)C[C@@H]3O[C@H]1C[C@H](N)[C@H](O)[C@H](C)O1 [DOXORUBICIN] | 5.37 (≈ 9.88 µM) | 258.5 | 1 |
| CCCCCCCCCCCC[C@H](O)[C@@H](O)CC[C@H](O)[C@@H]1CC[C@@H](CCC[C@H](O)[C@@H](O)CC[C@@H](O)CC2=C[C@H](C)OC2=O)O1 | > 1 | – | – |
| CCCCCCCCCC[C@@H](O)[C@@H]1CC[C@@H]([C@@H]2CC[C@@H]([C@H](O)CCCCCCCCCC(O)CC3=CC(C)OC3=O)O2)O1 (stereo not given in full) [BULLATACIN] | 10.8 (≈ 17.7 µM) | 1 | 0.97 |
| CC[C@]1(O)C[C@@H]2CN(CCc3c([nH]c4ccccc34)[C@@](C(=O)OC)(c3cc4c(cc3OC)N(C)[C@H]3[C@@](O)(C(=O)OC)[C@H](OC(C)=O)[C@]5(CC)C=CCN6CC[C@]43[C@@H]65)C2)C1 [VINBLASTINE] | 390 (≈ 481 µM) | 18.8 | 1 |
| CCCCCCCCCCCC[C@H](O)[C@H]1CC[C@H]([C@H]2CC[C@H]([C@H](O)CCCCCCCC[C@@H](O)CC3=C[C@H](C)OC3=O)O2)O1 [SQUAMOTACIN] | – | 6.79 | 1 |
| CC[C@]1(O)C[C@H]2CN(CCc3c([nH]c4ccccc34)[C@@](C(=O)OC)(c3cc4c(cc3OC)N(C=O)[C@H]3[C@@](O)(C(=O)OC)[C@H](OC(C)=O)[C@]5(CC)C=CCN6CC[C@]43[C@@H]65)C2)C1 [VINCRISTINE] | 2.93 (≈ 3.55 µM) | 141.3 | 1 |

From ChEMBL document CHEMBL1130080, “Structure-activity relationships of diverse Annonaceous acetogenins against multidrug resistant human mammary adenocarcinoma (MCF-7/Adr) cells” (J Med Chem, 1997)
